ChEMBL document CHEMBL1221292, “Design, synthesis, and evaluation of quinazoline T cell proliferation inhibitors” (Bioorg Med Chem, 2010)

Legend:
[1] = system: Jurkat; experiment: Antiproliferative activity against human Jurkat cells after 72 hrs by BrdU incorporation assay; type: functional, cell-based
Procedure, shortened: (§1)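 Cells grown in RPMI at 37 °C, 5% CO2, then serum-starved 12 h. PBMC stimulated with ConA 10 µg/mL; Jurkat need no stimulation. 1 × 10^5 cells cultured 3 days with or without inhibitor, duplicate wells. Labelled with 10 µM BrdU, DNA denatured, anti-BrdU-POD added, colorimetric TMB read-out; IC50 derived.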

[2] = system: PBMC; experiment: Antiproliferative activity against ConA-stimulated human PBMC after 72 hrs by BrdU incorporation assay; type: functional, cell-based; procedure, shortened: as §1

Oc1ccc(Nc2nc(-c3cc(O)c(O)c(O)c3)nc3ccccc23)cc1
IC50 [1]: 1120 nM | IC50 [2]: 970 nM

COc1ccc(CNc2nc(-c3cc(O)c(O)c(O)c3)nc3ccccc23)cc1
IC50 [1]: 5430 nM | IC50 [2]: 3260 nM

CCCCCCCCOc1ccc(Nc2nc(-c3cc(OC)c(OC)c(OC)c3)nc3ccccc23)cc1
IC50 [1]: 850 nM | IC50 [2]: 2400 nM

COc1cc(-c2nc(Nc3ccc(C)cc3C)c3ccccc3n2)cc(OC)c1OC
IC50 [1]: 2600 nM | IC50 [2]: 750 nM

Oc1cc(-c2nc(Nc3ccc(OC(F)(F)F)cc3)c3ccccc3n2)cc(O)c1O
IC50 [1]: 3240 nM | IC50 [2]: 2780 nM

Oc1cc(-c2nc(Nc3ccc4nc[nH]c4c3)c3ccccc3n2)cc(O)c1O
IC50 [1]: 2570 nM | IC50 [2]: 4340 nM

Cc1ccc(Nc2nc(-c3cc(O)c(O)c(O)c3)nc3ccccc23)c(C)c1
IC50 [1]: 3700 nM | IC50 [2]: 730 nM

Oc1cc(-c2nc(Nc3ccc4[nH]ncc4c3)c3ccccc3n2)cc(O)c1O
IC50 [1]: 710 nM | IC50 [2]: 780 nM

COc1cc(-c2nc(NCc3ccc(N)cc3)c3ccccc3n2)cc(OC)c1OC
IC50 [1]: 480 nM | IC50 [2]: 380 nM

COc1ccc(Nc2nc(-c3cc(OC)c(OC)c(OC)c3)nc3ccccc23)cc1
IC50 [1]: 1100 nM | IC50 [2]: 500 nM

Oc1cc(-c2nc(Nc3ccc4cn[nH]c4c3)c3ccccc3n2)cc(O)c1O
IC50 [1]: 690 nM | IC50 [2]: 500 nM

Oc1cc(-c2nc(Nc3ccc(Cl)cc3)c3ccccc3n2)cc(O)c1O
IC50 [1]: 4250 nM | IC50 [2]: 550 nM

COc1cc(-c2nc(Nc3ccccc3)c3ccccc3n2)cc(OC)c1OC
IC50 [1]: 380 nM | IC50 [2]: 280 nM

COc1cc(-c2nc(Nc3ccc4[nH]ncc4c3)c3ccccc3n2)cc(OC)c1OC
IC50 [1]: 700 nM | IC50 [2]: 600 nM

Oc1cc(-c2nc(Nc3ccccc3)c3ccccc3n2)cc(O)c1O
IC50 [1]: 5500 nM | IC50 [2]: 650 nM

COc1ccc(Nc2nc(-c3cc(O)c(O)c(O)c3)nc3ccccc23)cc1
IC50 [1]: 550 nM | IC50 [2]: 500 nM

COc1cc(-c2nc(NCc3ccccc3)c3ccccc3n2)cc(OC)c1OC
IC50 [1]: 600 nM | IC50 [2]: 3250 nM
